What was measured:
Assay type in all cases: functional
[1] = Growth inhibition of human HBL100 cells after 48 hrs by SRB assay; details: HBL-100, 48 h
Procedure, shortened: (§1)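 Cells from an academic source, kept in 25 cm² flasks in RPMI 1640 with 5% heat-inactivated fetal calf serum. Dosing began day 1 after plating, in triplicate at several dilutions across […]. Vehicle controls got DMSO 0.25% v/v. After 48 h exposure, cells were fixed with ice-cold 50% w/v TCA for 60 min at 4 °C and stained by SRB. OD was read at 492 nm, corrected for medium-only background, and GI50 was derived from dose-response data.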

[2] = test system: HeLa; assay: Growth inhibition of human HeLa cells after 48 hrs by SRB assay; procedure, shortened: as §1
[3] = test system: WiDr; assay: Growth inhibition of human WiDr cells after 48 hrs by SRB assay; procedure, shortened: as §1
[4] = test system: T47D; assay: Growth inhibition of human T47D cells after 48 hrs by SRB assay; procedure, shortened: as §1
[5] = test system: SW1573; assay: Growth inhibition of human SW1573 cells after 48 hrs by SRB assay; details: SW1573, 48 h; procedure, shortened: as §1

| SMILES | GI50 [2] | GI50 [4] | GI50 [5] | GI50 [1] | GI50 [3] |
| --- | --- | --- | --- | --- | --- |
| C=C(C/C(=C\c1ccccc1)C(=O)c1ccccc1)C(=O)c1ccccc1 | 19 µM | 15 µM | 3 µM | 10 µM | 18 µM |
| O=C(OC/C(=C\c1ccccc1[N+](=O)[O-])C(=O)c1ccccc1)c1ccccc1 | 22 µM | 16 µM | 4.3 µM | 3.9 µM | 18 µM |
| CC(=O)OC/C(=C\c1ccccc1Br)C(=O)c1ccccc1 | 20 µM | 17 µM | 14 µM | 22 µM | 21 µM |
| CC(=O)OC/C(=C/c1ccccc1[N+](=O)[O-])C(=O)c1ccccc1 | 78 µM | 52 µM | > 100 µM | > 100 µM | > 100 µM |
| O=C(/C=C/c1ccc(Cl)cc1Cl)c1ccccc1 | 18 µM | 14 µM | 12 µM | 17 µM | 20 µM |
| CC(=O)OC/C(=C\c1ccccc1)C(=O)c1ccccc1 | 20 µM | 16 µM | 4.8 µM | 17 µM | 17 µM |
| COc1cc([C@@H]2c3cc4c(cc3[C@@H](O[C@@H]3O[C@@H]5CO[C@@H](C)O[C@H]5[C@H](O)[C@H]3O)[C@H]3COC(=O)[C@H]23)OCO4)cc(OC)c1O [ETOPOSIDE] | 3.3 µM | 22 µM | 15 µM | 1.4 µM | 23 µM |
| O=C(/C(=C/c1ccc(Cl)cc1Cl)CCl)c1ccccc1 | 15 µM | 6.3 µM | 3.8 µM | 3.1 µM | 13 µM |
| CC(=O)OC/C(=C/c1ccc(Cl)cc1Cl)C(=O)c1ccc(Cl)cc1 | 19 µM | 20 µM | 21 µM | 22 µM | 20 µM |
| CC(=O)OC/C(=C\c1ccccc1[N+](=O)[O-])C(=O)c1ccccc1 | 25 µM | 21 µM | 18 µM | 26 µM | 18 µM |
| CC(=O)OC/C(=C/c1ccccc1Br)C(=O)c1ccccc1 | 19 µM | 18 µM | 21 µM | 21 µM | 18 µM |
| CC(=O)OC/C(=C/c1ccc(Cl)cc1Cl)C(=O)c1ccccc1 | 22 µM | 20 µM | 22 µM | 23 µM | 19 µM |
| O=C(/C(=C/C1CCCCC1)CCl)c1ccccc1 | 30 µM | 29 µM | 23 µM | 22 µM | 22 µM |
| C=C(C/C(=C\c1ccc(Cl)cc1)C(=O)c1ccccc1)C(=O)c1ccccc1 | 22 µM | 19 µM | 6.1 µM | 17 µM | 20 µM |
| CC(=O)OC/C(=C\C1CCCCC1)C(=O)c1ccc(Cl)cc1 | 24 µM | 18 µM | 18 µM | 31 µM | 21 µM |
| CC(=O)OC/C(=C\c1ccc(Cl)cc1)C(=O)c1ccc(Cl)cc1 | 19 µM | 5.4 µM | 3.4 µM | 4 µM | 18 µM |
| O=C(OC/C(=C\C1CCCCC1)C(=O)c1ccccc1)c1ccccc1 | 24 µM | 20 µM | 17 µM | 23 µM | 19 µM |
| CC(=O)OC/C(=C\c1ccc(Cl)cc1Cl)C(=O)c1ccccc1 | 16 µM | 9.5 µM | 3.5 µM | 3.1 µM | 14 µM |
| C=C(C/C(=C\c1ccc(OC)cc1)C(=O)c1ccccc1)C(=O)c1ccccc1 | 0.32 µM | 0.37 µM | 0.45 µM | 0.53 µM | 0.47 µM |
| O=C(/C(=C/c1ccccc1)CCl)c1ccccc1 | 23 µM | 18 µM | 3.6 µM | 12 µM | 18 µM |
| O=C(/C=C/C1CCCCC1)c1ccccc1 | 21 µM | 15 µM | 10 µM | 18 µM | 21 µM |

The remaining compounds from weak to strong by GI50 [2], led by results:

| GI50 [2] | GI50 [4] | GI50 [5] | SMILES | GI50 [1] | GI50 [3] |
| --- | --- | --- | --- | --- | --- |
| 63 µM | 74 µM | 64 µM | O=C(/C(=C\C1CCCCC1)c1ccccc1)c1ccccc1 | 59 µM | 64 µM |
| 50 µM | 89 µM | 77 µM | CCC(/C=C(\COC(C)=O)C(=O)c1ccccc1)CC | > 100 µM | 52 µM |
| 47 µM | 52 µM | 41 µM | O=C(/C(=C\c1ccc(Cl)cc1Cl)c1ccccc1)c1ccccc1 | > 100 µM | 46 µM |
| 47 µM | 39 µM | 29 µM | O=C(/C(=C/C1CCCCC1)c1ccccc1)c1ccccc1 | 57 µM | 34 µM |
| 36 µM | 36 µM | 32 µM | CC(=O)OC/C(=C/c1ccc([N+](=O)[O-])cc1)C(=O)c1ccccc1 | 41 µM | 83 µM |
| 30 µM | 18 µM | > 100 µM | O=C(OC/C(=C/c1ccccc1[N+](=O)[O-])C(=O)c1ccccc1)c1ccccc1 | > 100 µM | 21 µM |
| 26 µM | 16 µM | 3.8 µM | CC(=O)OC/C(=C\c1ccc([N+](=O)[O-])cc1)C(=O)c1ccccc1 | 10 µM | 23 µM |
| 25 µM | 14 µM | 4.2 µM | CC(=O)OC/C(=C\c1ccc(F)cc1)C(=O)c1ccccc1 | 17 µM | 13 µM |
| 24 µM | 19 µM | 14 µM | CC(=O)OC/C(=C/c1ccccc1Cl)C(=O)c1ccccc1 | 21 µM | 22 µM |
| 22 µM | 18 µM | 6.1 µM | CC(=O)OC/C(=C\c1ccccc1F)C(=O)c1ccccc1 | 17 µM | 19 µM |
| 22 µM | 17 µM | 3.9 µM | O=C(/C(=C/c1ccc(Cl)cc1)CCl)c1ccccc1 | 3.2 µM | 19 µM |
| 21 µM | 22 µM | 19 µM | CC(=O)OC/C(=C\C1CCCCC1)C(=O)c1ccccc1 | 21 µM | 21 µM |
| 21 µM | 17 µM | 5.3 µM | C=C(C/C(=C\c1ccc(Cl)cc1)C(=O)c1ccc(Cl)cc1)C(=O)c1ccc(Cl)cc1 | 16 µM | 24 µM |
| 20 µM | 14 µM | 3.5 µM | C=C(C/C(=C\c1ccccc1F)C(=O)c1ccccc1)C(=O)c1ccccc1 | 15 µM | 17 µM |
| 20 µM | 17 µM | 3.3 µM | O=C(OC/C(=C\c1ccc(Cl)cc1Cl)C(=O)c1ccccc1)c1ccccc1 | 3.1 µM | 17 µM |
| 18 µM | 15 µM | 3.5 µM | C=C(C/C(=C\c1ccc(F)cc1)C(=O)c1ccccc1)C(=O)c1ccccc1 | 14 µM | 19 µM |
| 8.3 µM | 5.4 µM | 29 µM | O=C(OC/C(=C/c1ccc(Cl)cc1Cl)C(=O)c1ccccc1)c1ccccc1 | 26 µM | 8.7 µM |
| 5.7 µM | 12 µM | 5.3 µM | CC(=O)OC/C(=C/c1ccc(Cl)cc1)C(=O)c1ccc(Cl)cc1 | 16 µM | 17 µM |
| 4.6 µM | 5.2 µM | 3.4 µM | CC(=O)OC/C(=C\c1ccc(Cl)cc1Cl)C(=O)c1ccc(Cl)cc1 | 3.2 µM | 8.1 µM |
| 3.2 µM | 5.3 µM | 2.6 µM | CC(=O)OC/C(=C\c1ccc(Cl)cc1)C(=O)c1ccccc1 | 2.3 µM | 4.8 µM |
